Assay [1] concerns the target T1, TnIYD (Thermotoga neapolitana, UniProt B9K712).
T1 sequence (B9K712 1-186): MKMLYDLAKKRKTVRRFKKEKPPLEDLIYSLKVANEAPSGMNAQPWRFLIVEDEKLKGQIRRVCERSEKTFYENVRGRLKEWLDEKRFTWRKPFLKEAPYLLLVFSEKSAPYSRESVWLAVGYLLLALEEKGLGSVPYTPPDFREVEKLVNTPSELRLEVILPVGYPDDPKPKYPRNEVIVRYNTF
In words: Active site ligand binding by quenching of FMNox fluorescence, wild-type TnIYD.

Assay [2] has as its target T1, TnIYD. In words: Catalytic dehalogenation, steady-state kinetics. It is filed as biochemical. Conditions: for Km / kcat: substrate of TnIYD.
The target in another assay is T2, TnIYD Y112A (Thermotoga neapolitana, UniProt B9K712, Y112A).
T2 sequence (B9K712 1-186 Y112A): T1 sequence (B9K712 1-186) with Y112A
In words: Active site ligand binding by quenching of FMNox fluorescence, Y112A variant. A digest of the protocol: (§1)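 C-terminal His6-tagged T. neapolitana IYD variants, made by mutagenesis, were expressed in E. coli Rosetta2 and purified on Ni-NTA. They were incubated with ~300 μM FMN and quantified by bound-FMN A450. Excitation was 450 nm and emission 516–526 nm. Dilution-corrected F/F0 versus ligand was fit to a two-state binding isotherm.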

A further assay has as its target T3, TnIYD M41A (Thermotoga neapolitana, UniProt B9K712, M41A).
T3 sequence (B9K712 1-186 M41A): T1 sequence (B9K712 1-186) with M41A
In words: Active site ligand binding by quenching of FMNox fluorescence, M41A variant. A digest of the protocol:
as §1

The target of another assay is T4, TnIYD M41A/Y112A (Thermotoga neapolitana, UniProt B9K712, M41A/Y112A).
T4 sequence (B9K712 1-186 M41A/Y112A): T1 sequence (B9K712 1-186) with M41A, Y112A
It is filed as binding. A digest of the protocol:
as §1

The next assay has as its target T5, TnIYD M41K (Thermotoga neapolitana, UniProt B9K712, M41K).
T5 sequence (B9K712 1-186 M41K): T1 sequence (B9K712 1-186) with M41K
Put plainly: Active site ligand binding by quenching of FMNox fluorescence, M41K variant. A digest of the protocol:
as §1

For another assay, the target named is T6, TnIYD M41F (Thermotoga neapolitana, UniProt B9K712, M41F).
T6 sequence (B9K712 1-186 M41F): T1 sequence (B9K712 1-186) with M41F
In words: Active site ligand binding by quenching of FMNox fluorescence, M41F variant. The procedure, abridged: as §1

The target in another assay is T7, TnIYD Y112A/W82A/F88A (Thermotoga neapolitana, UniProt B9K712, F88A/W82A/Y112A).
T7 sequence (B9K712 1-186 W82A/F88A/Y112A): T1 sequence (B9K712 1-186) with W82A, F88A, Y112A
It is filed as binding. The procedure, abridged:
as §1

The next assay has as its system IYD from mesophiles. Conditions: cited from earlier work.

Results on two compounds are retold here after PMC8668982 (The Journal of Biological Chemistry, 2021).

Broadly, the Kd is the free concentration of one partner at which half of the binding sites on the other are occupied at equilibrium, for simple one-to-one binding. Read a high Kd as lower affinity. As a reminder, the Km is the concentration of substrate that gives half-maximal velocity. What is called kcat is the number of substrate molecules converted per active site and unit of time at saturation.

Residue numbers refer to the chain shown, from its start.

On TnIYD [1], `Oc1ccccc1I` [2-IP, 2-iodophenol] displayed a Kd of 31 ± 1 µM. Further, at TnIYD [2] (25 °C), the “difference in Km values for I-Tyr and 2-IP” value is 19,000 fold; the “difference of kcat relative to the kcat value of I-Tyr” value is given as 2 fold; the “efficiency (kcat/Km) relative to that for iodotyrosine” value is recorded as “less than 0.01%”; the Km worked out at 4.2 mM. Moreover, the kcat at TnIYD [2] (25 °C) is 0.014 ± 0.001 s⁻¹. Further, on TnIYD [2] (60 °C vs 25 °C), the “increase of kcat at 60 °C relative to 25 °C” value was “less than 8 fold”. In addition, at TnIYD [2] (60 °C), the Km worked out at 6.6 mM and the turnover number (kcat) turned out to be 0.108 ± 0.005 s⁻¹. Moreover, at TnIYD [2] (at both temperatures (25 °C and 60 °C)), the “kcat/Km smaller than that for I-Tyr” value is on record as “more than 10,000 fold”.
Regarding `N[C@@H](Cc1ccc(O)cc1)C(=O)O` [Tyr, tyrosine], the Kd on TnIYD [1] is 0.45 ± 0.07 µM; on TnIYD Y112A, 0.9 ± 0.1 µM; at TnIYD M41A, 1.6 ± 0.2 µM; at TnIYD M41A/Y112A it was 0.95 ± 0.09 µM; on TnIYD M41K, 7.4 ± 0.2 µM; on TnIYD M41F, 0.09 ± 0.06 µM. In addition, the Kd at TnIYD Y112A/W82A/F88A came out at 1200 ± 20 µM. Also, the “weakening of affinity by M41A substitution relative to wt TnIYD” value at TnIYD M41A (25 °C) is 3.6 fold. Further, on TnIYD M41A/Y112A (25 °C), the “decrease of affinity by M41A/Y112A variant relative to wt TnIYD” value was found to be 2 fold. In addition, the “decrease of affinity by M41K variant relative to wt TnIYD” value at TnIYD M41K (25 °C) worked out at 16 fold. The “enhancement of binding by M41F variant relative to wt TnIYD” value on TnIYD M41F (25 °C) is listed as 5 fold. Besides, at TnIYD Y112A/W82A/F88A (25 °C), the “weakening of binding by W82A/F88A/Y112A triple mutant relative to wt TnIYD” value was “more than 2600 fold”. In addition, the “affinity of Tyr to IYD from mesophiles” value with IYD from mesophiles is recorded as “too weak to measure”.
